Compound activity (PubChem)
E coli WT exp = blocks growth of wild type E. coli BW25113 | AID 710 | growth inhibition, % at 100 µM | OD600 absorbance | 98,000 tested, 0.15% active;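 active = growth inhibition above about 50% at one test dose, limit read from the data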;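 note: growth measured after 20 h incubation at 37 °C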
HePTP inhibitor = blocks human HePTP tyrosine phosphatase; recombinant HePTP phosphatase activity, OD absorbance; inhibition, % at 20 µM; 110,000 tested, 0.64% active; AID 521; in the data active = inhibition above about 50%;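 note: plate controls were vehicle for no effect and reference inhibitor for full effect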
PostGolgi yeast = growth inhibition of a yeast mutant, post-Golgi transport screen | post-Golgi transport phenotypic cell assay | inhibition, % at 10 µM | 98,000 tested, 0.9% active | AID 739;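 note: yeast cells grown in 1536-well plates; yeast grown about 18 h at 30C before absorbance read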
Ecoli tolC = growth inhibitors of E. coli BW25113 tolC mutant | OD615 | growth inhibition, % at 10 µM (by protocol) | 65,000 tested, 2.2% active | AID 573;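 active = growth inhibition at or above a cutoff equal to the mean over every tested compound plus 3 SD, cut at about 60% in these data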;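 note: growth measured after 20 h incubation at 37 °C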
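Assay system: tolC-deleted E. coli BW25113. Medium: kanamycin-containing LB broth (50 µg/mL). Dosing: 10 µM final, single dose. Timing: bacterial growth with compound for 20 h at 37 °C. Detection: A615 absorbance measurement. Read-out basis: growth inhibition in percent.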
PLAP act = activators of human placental alkaline phosphatase; purified PLAP enzyme, luminescent substrate read-out; hits give high values; activation fold at 20 µM; 96,000 tested, 1.2% active; P05187; in the data active = activation fold above about 2
Target sequence (P05187 whole entry, looked up): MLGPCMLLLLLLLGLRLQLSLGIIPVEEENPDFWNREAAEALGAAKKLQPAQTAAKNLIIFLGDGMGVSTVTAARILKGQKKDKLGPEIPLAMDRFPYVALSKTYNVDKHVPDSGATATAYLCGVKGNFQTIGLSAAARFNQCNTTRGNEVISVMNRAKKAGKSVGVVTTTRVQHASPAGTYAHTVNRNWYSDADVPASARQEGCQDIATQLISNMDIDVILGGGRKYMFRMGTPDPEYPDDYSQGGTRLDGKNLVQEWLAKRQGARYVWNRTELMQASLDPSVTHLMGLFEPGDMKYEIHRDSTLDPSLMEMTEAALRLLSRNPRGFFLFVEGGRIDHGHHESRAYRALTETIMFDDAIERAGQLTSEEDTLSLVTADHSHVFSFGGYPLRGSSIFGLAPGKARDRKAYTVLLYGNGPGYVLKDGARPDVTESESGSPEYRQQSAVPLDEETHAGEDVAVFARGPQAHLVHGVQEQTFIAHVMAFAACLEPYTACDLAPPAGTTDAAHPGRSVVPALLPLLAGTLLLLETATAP
PostGolgi ctrl = growth of the yeast control strain, post-Golgi counter-screen. efflux-deficient yeast background strain, growth absorbance A615, 16 h. inhibition, % at 10 µM. 98,000 tested, 5% active
An asterisk follows results filed as active; / = no result given. Shown are actives, neighbours in structure and some others; about 5.4% of the full set was active somewhere. Cut-off read from the data, not from the text of the source, unless noted: active = inhibition above about 30%; inactive = the rest.

SMILES	E coli WT exp	HePTP inhibitor	PostGolgi yeast	Ecoli tolC	PLAP act	PostGolgi ctrl
Cn1c(=O)cc(SCC(=O)N2CCN(C3CCCCC3)CC2)c2ccccc21	/	5	/	0	/	/
Cc1cc(C(=O)OC(C)C(=O)Nc2nc(-c3ccccc3)cs2)c(C)o1 (stereo not drawn)	-13	/	0	/	0.8	37*
Cc1ccc(-n2[nH]c(=O)c(/C=C3\C=Nc4ccccc43)c2O)cc1	/	94*	/	/	/	/
O=C(CSc1nc2ccccc2n1Cc1ccccc1)N/N=C/c1ccc([N+](=O)[O-])cc1	/	86*	/	/	/	/
Cn1c(Cc2ccccc2)nnc1SCC(=O)NC1CCCCC1	5	13	-2	0	1	-3
Cc1cc(NC(=O)CSc2nnc(C3COc4ccccc4O3)o2)no1 (stereo not drawn)	-17	6	1	-20	1	42*
Cc1ccc(/C=C/C(=O)Nc2cccc3ccccc23)o1	/	10	/	/	/	/
O=C1c2ccccc2C(=O)N1CCCCCc1nc(-c2ccccc2)no1	-8	-13	8	55	0.8	49*
O=[N+]([O-])c1cccc(S(=O)(=O)Nc2ccc(Nc3ccccc3)cc2)c1	/	10	/	/	/	/
CC(C)(C)n1ncc2c(=O)n(Cc3c(F)cccc3Cl)cnc21	6	/	-2	14	1.1	4
COc1cc(NS(=O)(=O)c2ccc(Cl)cc2)c(OC)cc1Br	/	6	/	/	/	/
CC1CCCCN1Cc1nc2c(c(=O)n(C)c(=O)n2C)n1CCc1ccccc1 (stereo not drawn)	8	/	-5	/	1.1	38*
COc1ccc(NC(=O)C2=C(C)NC(=S)NC2c2ccc(C)cc2)cc1 (stereo not drawn)	/	-1	/	/	/	/
COc1ccc(NC(=O)N(CCO)Cc2cc3c(C)cc(C)cc3[nH]c2=O)cc1	-2	8	-8	0	1.5	0
CCCn1c(C(O)c2cc(OC)c(OC)c(OC)c2)nc2ccccc21 (stereo not drawn)	/	-1	/	/	/	/
O=C(Nc1nnc(-c2ccc(Cl)cc2)o1)Nc1ccccc1Cl	-2	/	3	/	1	10
CS(=O)(=O)N(CC(=O)N1CCc2ccccc2C1)Cc1ccccc1	1	/	-3	/	2.2*	12
Cc1ccc2[nH]c3c(N4CCc5ccccc5C4)ncnc3c2c1	-10	/	-40	/	1	43*
C=CCn1c(N)c(C(=O)NCC2CCCO2)c2nc3ccccc3nc21 (stereo not drawn)	4	9	33*	12	1.6	5
C=CCn1c(SCC(=O)NCc2ccc3c(c2)OCO3)nc2scc(-c3ccc(F)cc3)c2c1=O	-11	/	3	/	0.8	9
Cc1ccccc1N1C(=O)C(Cl)=C(N2CCCCCC2)C1=O	4	11	-3	41	1	40*
CCOc1nc(Nc2ccc(OC)c(Cl)c2)nc(OCC)n1	-12	/	14	/	1	36*
COc1cc(C2NC(C(=O)O)CS2)ccc1OCc1ccccc1C#N (stereo not drawn)	8	6	-8	-12	2.1*	9
Nc1nc(SCc2ccc(Cl)cc2)ns1	24	12	-2	23	0.9	44*
COc1ccc(C(=O)/C(=C/c2cccs2)c2nc3ccccc3o2)cc1	-20	/	1	/	1.4	38*
SMILES	E coli WT exp	HePTP inhibitor	PostGolgi yeast	Ecoli tolC	PLAP act	PostGolgi ctrl
CCOC(=O)c1ccc(NC(=O)CCc2nc(-c3ccccc3Cl)no2)cc1	5	4	-3	99*	1.4	17
N#Cc1nc(Cc2ccccc2)oc1NCc1ccccc1Cl	30	3	17	93*	1.1	46*
C=CCN1C(=O)C(O)(CC(=O)c2c(C)n[nH]c2C)c2cc(Br)ccc21 (stereo not drawn)	3	1	6	-6	1	10
COc1cccc2sc(Nc3nnc(-c4ccc(F)cc4)o3)nc12	-14	/	3	/	2.4*	-1
CC(=O)Nc1nc(COc2ccccc2)cs1	12	0	-1	7	0.9	13
COc1ccc(C(=O)CSc2ncn[nH]2)cc1OC	1	-2	1	-17	2.1*	24
Cc1cccnc1Nc1nc(-c2ccc(O)c(O)c2)cs1	23	/	-1	/	1.3	83*
O=C(Nc1nc(-c2ccccc2)cs1)C1CCCCN1S(=O)(=O)c1ccc(Cl)cc1 (stereo not drawn)	-9	/	3	/	1.1	57*
COc1cc(/C=C2/SC(=S)NC2=O)cc(Cl)c1OCc1ccccc1F	/	-2	/	/	/	/
COc1ccc2c(c1)c1nnc(SCC(=O)N3C(C)CCCC3C)nc1n2C (stereo not drawn)	-7	4	0	16	1.3	11
CCC(C)Nc1nc(-c2cccc(OC)c2O)nc2ccccc12 (stereo not drawn)	-9	7	25	12	/	72*
CCCCCCCN1C(=O)/C(=C2\SC(=S)NC2=O)c2ccccc21	/	4	/	/	/	/
CCSc1nnc([C@@H]2CCCN2C(=O)OC(C)(C)C)o1	-3	4	1	-29	1.4	9
Cc1cc2nc(C3CCN(Cc4nnnn4Cc4ccccc4)CC3)[nH]c2cc1C	-7	/	7	/	2.4*	10
Cc1ccc(C23CC4CC(CC(C(=O)Nc5ccc(F)cc5F)(C4)C2)C3)cc1	/	72*	/	/	/	/
CC1CCCCC1NC(=O)c1cncc(Br)c1 (stereo not drawn)	1	1	-20	3	0.9	16
Cc1ccc(C(=O)Nc2nc(COc3ccccc3)cs2)s1	-9	-6	-1	79*	1.1	2
CCC(=O)N1CCCc2cc(S(=O)(=O)NCc3cccs3)ccc21	-13	6	13	1	0.9	1
COc1ccc(C(=O)c2cnc(C(C)C)n2C)cc1	-13	-7	-1	8	0.8	5
CCOC(=O)C1=C(C)NC(=O)NC1c1cc(OC)c(OC)cc1OC (stereo not drawn)	/	5	/	/	/	/
COc1ccccc1N(CC(=O)Nc1cccnc1)S(=O)(=O)c1ccccc1	-1	/	-9	/	1	3
O=C(c1sc2ccccc2c1Cl)N1CCN(c2ccc(F)cc2)CC1	-21	/	7	/	1	45*
CCOc1ccc(N(CC(=O)N[C@@H]2C[C@H]3CC[C@@H]2C3)S(C)(=O)=O)cc1	/	-1	/	/	/	/
O=C(Nc1ccc(-c2cn3ccccc3n2)cc1)c1cccc(Br)c1	/	102*	/	/	/	/
C=CCN1C(=Nc2cccnc2)SCC1(O)c1ccc(C)cc1 (stereo not drawn)	3	9	6	37	0.9	43*
SMILES	E coli WT exp	HePTP inhibitor	PostGolgi yeast	Ecoli tolC	PLAP act	PostGolgi ctrl
O=C1C(C=NCc2ccncc2)=C(O)c2ccccc21	-2	/	6	/	0.8	7
CCOc1ccc(NC(=O)c2cccc3c2C(=O)N(Cc2cccnc2)C3)cc1	-5	10	-4	20	1.1	32*
O=C(Nc1ccccn1)c1ccc(CN(c2ccccc2)S(=O)(=O)c2ccccc2)cc1	/	12	/	/	/	/
Cc1cc(C)n(Cc2ccccc2Cl)n1	9	0	0	-12	1	9
Cc1ccc(-n2c(SCC(=O)OC(C)C)nnc2-c2ccco2)cc1	7	4	0	2	1.1	11
Cc1cc(C)nc(SCc2nc3ccccc3n2C)n1	-4	8	1	-16	0.8	6
